Laboratory results reported in ChEMBL document CHEMBL1140153, “Structure-activity relationships of truncated D- and l-4'-thioadenosine derivatives as species-independent A3 adenosine receptor antagonists” (J Med Chem, 2008).
pKi: −log10 of the molar value. Active and inactive are the calls of the source. The calls are words filed in the database; no cut-off is given here.

Experiments:
Adenosine receptor A3 [1] = target: T1, Adenosine receptor A3 (Homo sapiens, UniProt P0DMS8); experiment: Displacement of [125I]I-AB-MECA from human adenosine A3 receptor expressed in CHO cells; format: cell-based
T1 sequence (P0DMS8 whole entry): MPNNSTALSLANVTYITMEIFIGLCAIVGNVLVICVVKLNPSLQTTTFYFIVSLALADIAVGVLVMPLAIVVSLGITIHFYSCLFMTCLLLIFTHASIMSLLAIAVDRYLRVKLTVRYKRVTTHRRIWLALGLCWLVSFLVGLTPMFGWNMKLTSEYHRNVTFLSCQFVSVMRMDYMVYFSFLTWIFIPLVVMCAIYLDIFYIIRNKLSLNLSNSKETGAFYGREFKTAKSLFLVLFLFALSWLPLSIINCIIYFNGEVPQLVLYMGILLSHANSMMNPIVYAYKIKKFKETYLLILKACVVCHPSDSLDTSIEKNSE

Adenosine receptor A1 = target: T2, Adenosine receptor A1 (Homo sapiens, UniProt P30542); experiment: Displacement of [3H]CCPA from human adenosine A1 receptor expressed in CHO cells; format: cell-based
T2 sequence (P30542 whole entry): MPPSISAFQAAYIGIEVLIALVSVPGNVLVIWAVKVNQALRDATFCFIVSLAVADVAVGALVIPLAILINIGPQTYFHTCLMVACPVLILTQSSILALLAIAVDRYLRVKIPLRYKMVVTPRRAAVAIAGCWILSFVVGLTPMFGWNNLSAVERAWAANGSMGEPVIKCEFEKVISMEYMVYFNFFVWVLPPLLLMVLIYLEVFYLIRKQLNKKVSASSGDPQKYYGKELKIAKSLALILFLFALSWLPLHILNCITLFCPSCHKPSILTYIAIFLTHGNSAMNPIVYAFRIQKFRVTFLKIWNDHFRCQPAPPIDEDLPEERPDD

Adenosine receptor A3 [2] = target: T3, Adenosine receptor A3 (Rattus norvegicus, UniProt P28647); experiment: Displacement of [125I]I-AB-MECA from rat adenosine A3 receptor expressed in CHO cells; format: cell-based
T3 sequence (P28647 whole entry): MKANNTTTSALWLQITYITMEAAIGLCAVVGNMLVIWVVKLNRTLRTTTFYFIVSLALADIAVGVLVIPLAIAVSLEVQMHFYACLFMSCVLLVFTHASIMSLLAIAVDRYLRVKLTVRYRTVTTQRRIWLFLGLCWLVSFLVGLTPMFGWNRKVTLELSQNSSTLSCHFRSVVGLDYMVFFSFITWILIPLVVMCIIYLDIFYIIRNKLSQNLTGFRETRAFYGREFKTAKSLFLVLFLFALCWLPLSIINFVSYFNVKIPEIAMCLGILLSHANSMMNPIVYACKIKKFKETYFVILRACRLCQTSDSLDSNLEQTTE

[3] = target: T4, Adenosine receptor A3 (Homo sapiens) (UniProt P0DMS8); experiment: Antagonist activity at human adenosine A3 receptor expressed in CHO cells assessed as inhibition of forskolin-stimulated cAMP production at 10 uM relative to (2S,3S,4R,5R)-5-(6-(3-iodobenzylamino)-9H-purin-9-yl)-3,4-dihydroxy-N-methyl-tetrahydrothiophene-2-carboxamide; format: functional, cell-based; parameters: scale not given: the % may be the effect or the level left
T4 sequence (whole entry): T1 sequence (P0DMS8 whole entry)
How it was run: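 CHO cells stably expressing human A3 AR; forskolin-stimulated cAMP production measured with test compound at 10 μM; response given as mean percentage of a full A3 agonist's effect, n = 1–3.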

[4] = target: Adenosine receptor A2a (Homo sapiens) (UniProt P29274); experiment: Displacement of [3H]CGS-21680 from human adenosine A2A receptor expressed in HEK293 cells at 10 uM; format: cell-based
How it was run: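 Human A2A AR HEK-293 membranes (20 μg/tube) with [3H]CGS21680 in 50 mM Tris-HCl pH 7.4 with 10 mM MgCl2, 60 min at 25 °C; nonspecific binding with 10 μM NECA; GF/B filtration.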

[5] = target: T5, Adenosine receptor A3 (Rattus norvegicus) (UniProt P28647); experiment: Displacement of [125I]I-AB-MECA from rat adenosine A3 receptor expressed in CHO cells at 10 uM; format: cell-based
T5 sequence (whole entry): T3 sequence (P28647 whole entry)
How it was run: (§1)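 Membranes (20 μg protein) from CHO cells stably expressing human or rat A3 AR were incubated with 0.5 nM [125I]I-AB-MECA and increasing ligand concentrations in 50 mM Tris-HCl pH 7.4 with 10 mM MgCl2 for 60 min at 25 °C. Nonspecific binding was set with 10 μM NECA. Filtration through GF/B, washed ×3 with ice-cold buffer, γ-counting.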

[6] = target: T4, Adenosine receptor A3 (Homo sapiens); experiment: Displacement of [125I]I-AB-MECA from human adenosine A3 receptor expressed in CHO cells at 10 uM; format: cell-based; how it was run: as §1
[7] = target: T6, Adenosine receptor A1 (Homo sapiens) (UniProt P30542); experiment: Displacement of [3H]CCPA from human adenosine A1 receptor expressed in CHO cells at 10 uM; format: cell-based
T6 sequence (whole entry): T2 sequence (P30542 whole entry)
How it was run: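 Human A1 AR CHO membranes (40 μg/tube) were incubated with 1 nM [3H]CCPA in 50 mM Tris-HCl pH 7.4 with 10 mM MgCl2 for 60 min at 25 °C; 10 μM NECA defined nonspecific binding; GF/B filtration.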

[8] = target: T7, Adenosine receptor A2b (Homo sapiens) (UniProt P29275); experiment: Antagonist activity at human adenosine A2B receptor by cAMP assay; format: functional
T7 sequence (whole entry): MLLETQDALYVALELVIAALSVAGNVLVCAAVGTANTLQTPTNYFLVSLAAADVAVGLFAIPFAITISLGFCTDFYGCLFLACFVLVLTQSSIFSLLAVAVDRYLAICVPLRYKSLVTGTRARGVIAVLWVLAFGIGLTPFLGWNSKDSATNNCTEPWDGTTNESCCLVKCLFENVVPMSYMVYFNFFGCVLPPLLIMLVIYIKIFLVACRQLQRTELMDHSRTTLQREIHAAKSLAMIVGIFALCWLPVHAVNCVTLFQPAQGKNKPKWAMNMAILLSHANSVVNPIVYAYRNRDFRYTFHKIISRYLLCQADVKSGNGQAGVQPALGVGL

[9] = target: T7, Adenosine receptor A2b (Homo sapiens); experiment: Agonist activity at human adenosine A2B receptor by cAMP assay; format: functional

Sequence of Adenosine receptor A2a (Homo sapiens) (P29274 whole entry): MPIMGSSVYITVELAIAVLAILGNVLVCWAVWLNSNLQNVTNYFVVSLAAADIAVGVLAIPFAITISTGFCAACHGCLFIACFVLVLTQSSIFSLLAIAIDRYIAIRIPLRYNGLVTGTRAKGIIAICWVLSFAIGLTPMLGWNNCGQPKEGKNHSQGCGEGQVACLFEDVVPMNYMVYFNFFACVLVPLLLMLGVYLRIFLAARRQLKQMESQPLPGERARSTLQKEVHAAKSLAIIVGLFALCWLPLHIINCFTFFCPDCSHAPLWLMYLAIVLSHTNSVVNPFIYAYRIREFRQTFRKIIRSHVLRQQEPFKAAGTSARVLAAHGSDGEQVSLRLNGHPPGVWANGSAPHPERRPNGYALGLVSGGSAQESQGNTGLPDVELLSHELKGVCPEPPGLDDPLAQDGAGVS

Row | pKi (Adenosine receptor A3 [2]) | Activity [3] | SMILES | other results
1 | 8.73 | Active | CNC(=O)[C@H]1S[C@@H](n2cnc3c(NCc4cccc(I)c4)ncnc32)[C@H](O)[C@@H]1O | pKi (Adenosine receptor A3 [1]): 9.60; pKi (Adenosine receptor A1): 7.76
2 | 8.20 | < 10% | O[C@@H]1[C@H](O)CS[C@H]1n1cnc2c(NCc3cccc(Br)c3)ncnc21 | –
3 | 7.77 | < 10% | O[C@@H]1[C@H](O)CS[C@H]1n1cnc2c(NCc3cccc(Cl)c3)ncnc21 | –
4 | – | < 10% | O[C@@H]1[C@H](O)CS[C@H]1n1cnc2c(NCc3cccc(Cl)c3)nc(Cl)nc21 | –
5 | – | < 10% | O[C@@H]1[C@H](O)CS[C@H]1n1cnc2c(NCc3cccc(F)c3)nc(Cl)nc21 | –
6 | 7.01 | < 10% | O[C@@H]1[C@H](O)CS[C@H]1n1cnc2c(NCc3cccc(F)c3)ncnc21 | –
7 | – | < 10% | CNc1ncnc2c1ncn2[C@@H]1SC[C@@H](O)[C@H]1O | pKi (Adenosine receptor A3 [1]): 8.32; inhibition [4]: 22%; pKi (Adenosine receptor A1): 5.97; inhibition [5]: 28%
8 | – | < 10% | O[C@H]1[C@@H](O)CS[C@@H]1n1cnc2c(NCc3cccc(Br)c3)nc(Cl)nc21 | inhibition [6]: 12.6%; inhibition [7]: 6.1%; inhibition [4]: 45.7%
9 | – | < 10% | O[C@H]1[C@@H](O)CS[C@@H]1n1cnc2c(NCc3cccc(I)c3)nc(Cl)nc21 | inhibition [6]: 18.4%; inhibition [7]: -8%; inhibition [4]: -0.95%
10 | – | < 10% | O[C@@H]1[C@H](O)CS[C@H]1n1cnc2c(NCc3cccc(I)c3)ncnc21 | –
11 | – | < 10% | CNc1nc(Cl)nc2c1ncn2[C@@H]1SC[C@@H](O)[C@H]1O | –
12 | – | < 10% | O[C@@H]1[C@H](O)CS[C@H]1n1cnc2c(NCc3cccc(Br)c3)nc(Cl)nc21 | –
13 | – | < 10% | O[C@@H]1[C@H](O)CS[C@H]1n1cnc2c(NCc3cccc(I)c3)nc(Cl)nc21 | Activity [8]: inactive; Activity [9]: inactive
